Screening results as filed in PubChem.
V-ATPase pHluor: regulators of yeast V-ATPase proton pumping, primary screen, pHLuorin cytosolic pH fluorescence; S. cerevisiae; response, % at 10 µM; 350,000 tested, 0.37% active; in the data active = response mostly above about 7.3%, no sharp cut-off; inactive = mostly below about 5.4%; note: actives read high
ASAP1 inh: inhibitors of human ASAP1 ArfGAP activity, primary screen, biochemical, fluorescence polarization | Arf-GAP with SH3 domain, ANK repeat and PH domain-containing protein 1 (Homo sapiens), … | AID 624377, 2012 | 360,000 tested, 0.19% active | ASAP1-stimulated ARF1 GTP hydrolysis, GDP FP detection | inhibition, % at 16.5 µM; in the data active = inhibition above about 25%;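 note: 0% = vehicle with enzyme and substrate and 100% = no enzyme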
Target sequence (Q9ULH1 325-724 limits assumed): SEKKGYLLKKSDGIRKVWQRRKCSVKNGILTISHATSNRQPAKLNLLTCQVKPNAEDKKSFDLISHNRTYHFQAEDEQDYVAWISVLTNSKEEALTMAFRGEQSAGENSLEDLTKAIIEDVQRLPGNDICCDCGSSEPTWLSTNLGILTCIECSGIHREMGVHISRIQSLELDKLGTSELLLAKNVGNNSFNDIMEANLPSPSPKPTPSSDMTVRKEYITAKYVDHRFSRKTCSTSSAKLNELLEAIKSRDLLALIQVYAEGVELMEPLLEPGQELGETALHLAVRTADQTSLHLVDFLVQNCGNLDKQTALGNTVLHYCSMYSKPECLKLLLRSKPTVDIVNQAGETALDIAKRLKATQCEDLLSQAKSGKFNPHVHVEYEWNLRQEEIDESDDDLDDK
ARFGAP1 inhibitor: inhibitors of rat ARFGAP1 GAP activity, primary screen, biochemical, fluorescence polarization, GDP tracer | ADP-ribosylation factor GTPase-activating protein 1 (Rattus norvegicus), Q62848 | Arfgap1-stimulated ARF1 GTP hydrolysis, GDP FP detection | inhibition, % at 16.5 µM | 360,000 tested, 0.26% active | AID 651572, 2012;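 active = inhibition above a per-plate limit, mean inhibition of low control wells plus 3 SD, cut at about 25% in these data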;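 note: 0% = DMSO wells with enzyme and 100% = wells lacking Arfgap1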
Target sequence (Q62848 1-136 limits assumed): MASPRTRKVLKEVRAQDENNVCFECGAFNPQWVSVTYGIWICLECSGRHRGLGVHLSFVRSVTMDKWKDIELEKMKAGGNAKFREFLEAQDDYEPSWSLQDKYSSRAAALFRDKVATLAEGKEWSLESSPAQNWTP
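Assay system: purified rat His6-Arfgap1 residues 1-136 (GAP domain); Reagent: human Δ17 ARF1 bound to GTP; Dosing: 16.5 µM single point, 1.26% DMSO; Times: GTP hydrolysis reaction 2 h at 25 °C; Signal: FP, GDP Alexa 633 tracer displaced from anti-GDP antibody, 620/688 nm; Measure: % inhibition from polarization.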
NRP1-CendR mod: modulators of CendR peptide binding to NRP-1, primary screen, biochemical, fluorescence polarization, uHTS; AID 602438, 2012; FAM-RPARPAR peptide binding to NRP-1; inhibition, % at 25 µM; 360,000 tested, 0.85% active;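 active = inhibition or corrected inhibition above about 18%, plus a signal ratio from 0.5 to 1.5, limit read from the data, passing the limit was not always enough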
Granule exo inh: LAMP-1 surface exposure blockers, TALL-104 cells – cell-based, flow cytometry, MLPCN library, primary screen; 360,000 tested, 0.66% active; inhibition, % at 10 µM; TALL-104 LAMP-1 surface exposure; cells stimulated with thapsigargin and PMA;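 active = inhibition above about 55%, limit read from the data; inconclusive = no clear call, values can overlap the other calls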
Numbers without * were called inactive; ? = inconclusive; . = not tested or not shown. An excerpt weighted towards active compounds, which were near 2.2% of everything screened.

SMILES	V-ATPase pHluor	ASAP1 inh	ARFGAP1 inhibitor	NRP1-CendR mod	Granule exo inh
Cc1c(NC(=O)CSc2nc(N)cc(N)n2)c(=O)n(-c2ccccc2)n1C	-3	1	-5	20*	-3
COC(=O)[C@]1(CC(C)C)NC=C(C(=O)c2ccccc2)[C@@H]1c1cccc(C(F)(F)F)c1	.	3	5	.	.
Cc1cc(N/C(=N/S(=O)(=O)c2cc(F)ccc2F)c2ccccc2)n(-c2ccccc2)n1	-3	7	-8	27*	7
COc1ccccc1Cn1c(=S)[nH]c2cc(C(=O)N3CCCC3)ccc2c1=O	0	-1	1	31*	8
Cc1ccc(CNC(=O)C2CCCN(S(=O)(=O)c3ccc(F)cc3)C2)cc1 (configuration not stated)	1	1	18	3	10
O=C(O)CCCCCNC(=O)Nc1ccc2c(c1)OCCO2	4	4	4	-3	-2
COC(=O)[C@]12C[C@H](CC(=O)NCc3cccc4ccccc34)C(=O)N(Cc3ccccc3)C1=C[C@H](C1CCCC1)O[C@@H]2C	.	6	5	.	.
C(=C\c1ccncc1)/c1ccccc1	18*	-6	-8	-1	-1
O=c1[nH]c(-c2ccccc2)cn1C1CCN(Cc2ccc(-c3nc4ccccc4nc3-c3ccccc3)cc2)CC1	.	11	-3	.	.
Cc1nn(CC#N)c(=O)n1-c1ccc(C(C)C)cc1	-3	-3	7	2	-1
CCOC(=O)c1c(CN2CCN(Cc3ccccc3)CC2)n(C)c2cc(Br)c(OC)cc12	5	11	7	-3	13
CCOC(=O)c1sc(-c2ccc(OC)cc2)cc1N	0	9	-3	26*	2
COC(=O)c1c(C(=O)OC)c(-c2ccccc2)n2c1CCC2	-1	.	.	38*	-3
O=C(O)c1cccc2c1Cc1cc(Cl)ccc1-2	-1	-10	4	25*	-10
COc1ccc(/C=N/Nc2cc(C)nc3ccccc23)cc1	5	11	19	19	60*
CSC1=Nc2ccccc2N=C(N2CCCC2)C1	.	1	9	.	.
Cc1ccc2c(c1)N(CC(=O)c1cccc(Cl)c1)C(=O)C(C)O2 (configuration not stated)	-1	2	0	8	-2
O=C(Cn1cnc2ccccc2c1=O)N/N=C/c1ccc(Br)cc1	-2	-17	-5	23*	-7
Cc1noc(C)c1NC(=O)N(C)C[C@H]1Oc2c(NC(=O)NC(C)C)cccc2C(=O)N([C@H](C)CO)C[C@@H]1C	2	-8	3	25*	-5
O=C(Nc1ccccc1Sc1ccccc1)c1ccccc1	2	6	14	11	-1
CCCCCCCCCCOC(=O)Cn1c(COc2ccc(OC)cc2)[n+](C)c2ccccc21	3	.	.	-7	65*
Cn1c(=O)c2c(-c3ccccc3)n(-c3ccc(N)cc3)cc2n(C)c1=O	.	8	1	37*	-2
NC1=NC[C@H](Cc2ccccc2)N1CC1CCCCC1	6	1	1	4	6
COc1ccccc1N1CCN(Cc2cc(=O)c(OCC(=O)NC3CCCC3)co2)CC1	-3	6	3	-7	5
COc1ccccc1NC(=S)N(Cc1ccc(Cl)cc1)CC1CCC(C(=O)O)CC1 (configuration not stated)	0	5	11	28*	0
SMILES	V-ATPase pHluor	ASAP1 inh	ARFGAP1 inhibitor	NRP1-CendR mod	Granule exo inh
O=C(N/N=C/c1sc(N2CCOCC2)nc1-c1ccccc1)c1ccc(O)cc1	-1	4	12	7	-1
CCOc1ccccc1NC(=O)C(Sc1ccccc1)c1ccccc1 (configuration not stated)	-2	8	-6	27*	5
CN(Cc1ccccc1)C(=O)c1[nH]cnc1C(=O)NCc1ccc(CNC(=O)OC(C)(C)C)cc1	0	-5	-12	30*	-4
Cc1ccccc1/C=N/Nc1nc2ccccc2[nH]1	-5	-5	-1	13	-1
NC(=O)C1CCN(C2=C(NS(=O)(=O)c3ccc(Br)cc3)C(=O)c3ccccc3C2=O)CC1	2	7	4	17	4
O=[N+]([O-])c1ccc(SN2CCCCC2)c([N+](=O)[O-])c1	.	0	-17	.	.
CCOC(=O)C1=CCN(S(=O)(=O)c2ccc(Cl)cc2)C1c1ccc(Br)cc1 (configuration not stated)	.	5	-6	.	.
CC(=O)OCC(COC(C)=O)(CN1C(=O)c2ccccc2C1=O)CN1C(=O)c2ccccc2C1=O	.	0	8	.	.
CC(=O)Nc1cccc(-c2cn3ccccc3n2)c1	-4	13	-7	7	11
CC(=O)Nc1cccc(N/C=C(\C=O)c2nc3ccccc3o2)c1	-3	0	1	-19	56*
CN1CCN(c2ccccc2NC(=O)c2ccc(-c3cccc([N+](=O)[O-])c3)o2)CC1	2	-4	-5	45*	4
CN(C)c1ccc(C(C(=O)NCC2CCCO2)N(C(=O)c2snc(C(N)=O)c2N)c2ccccc2)cc1 (configuration not stated)	-1	-6	-10	0	18
CCOc1ccccc1NC(=O)COC(=O)CCOc1cc(C)ccc1C	0	6	-4	-3	-2
CC(C)CN(C(=O)COC(=O)C1c2ccccc2Oc2ccccc21)C1CCS(=O)(=O)C1 (configuration not stated)	-3	-2	5	24*	2
C[C@H]1COc2cccc(NCCO)c2S(=O)(=O)N1	.	-4	8	.	.
COc1ccc(-c2csc(C(NC(C)=O)c3cccc(F)c3)n2)cn1 (configuration not stated)	.	13	13	27*	6
Cc1ccc([C@H]2C[C@@H](O)[C@H](n3cc(-c4ccc(F)cc4)nn3)CN2C(=O)c2cccs2)cc1	-3	0	19	-1	5
CC(=O)Nc1ccc(-c2ccnc3c2CC(C)(C(=O)NCc2ccc(F)c(F)c2)O3)cc1 (configuration not stated)	.	-5	0	-2	11
COc1ccc(CC(N)c2csc(Nc3nncc4ccccc34)n2)cc1 (configuration not stated)	.	4	1	-5	25
O=c1c(-c2ccc(O)cc2)coc2c([C@@H]3O[C@H](CO)[C@@H](O)[C@H](O)[C@H]3O)c(O)ccc12	-3	-3	3	24*	-2
O=C1C=CC2(O[C@H](c3ccccc3)[C@@H](c3ccccc3)O2)[C@H](Sc2ccccc2O)C1	3	-3	-15	9	102*
COC(=O)CCCC1=CC2=CC(=O)C(C)(OC(=O)c3cccs3)C(=O)C2=CN1CCCCO (configuration not stated)	6	20	4	40*	-2
CC1CCc2sc(C(=O)N3CCC(C(N)=O)CC3)cc2C1 (configuration not stated)	3	-9	3	-8	0
